The values below come from ChEMBL document CHEMBL4422684, “Identification of novel lysine demethylase 5-selective inhibitors by inhibitor-based fragment merging strategy” (Bioorg Med Chem, 2019).

In experiment [1] the target is Lysine-specific demethylase 5B (Homo sapiens, UniProt Q9UGL1). Kind of experiment: Inhibition of human N-terminal FLAG/His-tagged KDM5B (2 to 751 residues) expressed in baculovirus infected Sf9 insect cells using H3(1-21)K4(Me3)-GGK(Biotin)/2-OG as substrate measured after 1 hr by Alphalisa assay. In a few lines: (§1)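 AlphaLISA demethylase assay in 50 mM HEPES pH 7.5, 0.1% BSA, 0.01% Tween 20 with DMSO. Enzyme and inhibitor combined, then peptide plus 2-OG (50 µM), Fe(II) (5 µM) and ascorbate (100 µM) in the added mix; 1 h at room temperature with shaking.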

Experiment [2] concerns the target T1, Lysine-specific demethylase 6B (Homo sapiens, UniProt O15054). Kind of experiment: Inhibition of human C-terminal FLAG-tagged KDM6B (1043 to end residues) expressed in baculovirus infected Sf9 insect cells at 50 uM using H3(21-44)-K27(Me3)-GK(Biotin)/2-OG as substrate measured after 1 hr by Alphalisa assay relative to control. In a few lines:
as §1

The target in experiment [3] is Histone lysine demethylase PHF8 (Homo sapiens, UniProt Q9UPP1). Kind of experiment: Inhibition of human N-terminal FLAG-tagged KDM7B (2 to 525 residues) expressed in baculovirus infected Sf9 insect cells at 25 uM using H3(1-21)K9(Me2)-GGK(Biotin)/2-OG as substrate measured after 1 hr by Alphalisa assay relative to control. In a few lines:
as §1

Experiment [4] addresses T1, Lysine-specific demethylase 6B. As to the kind of experiment: Inhibition of human C-terminal FLAG-tagged KDM6B (1043 to end residues) expressed in baculovirus infected Sf9 insect cells using H3(21-44)-K27(Me3)-GK(Biotin)/2-OG as substrate measured after 1 hr by Alphalisa assay. Put shortly:
as §1

In experiment [5] the target is T2, Lysine-specific demethylase 5A (Homo sapiens, UniProt P29375). Kind of experiment: Inhibition of KDM5A in human A549 cells assessed as increase in H3K4me3 levels after 48 hrs by Western blot analysis. The experiment is classed as cell-based. Put shortly:
(§2)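 A549 cells (5 × 10^5 per 2 mL well, RPMI1640 with 10% heat-inactivated FBS) exposed 48 h to compounds at 1, 5 or 25 µM. SDS lysates normalised by BCA, separated on 5-20% SDS-PAGE, blotted to PVDF, blocked in 5% milk/TBS-T, probed for H3K4me3, H3K9me3, H3K27me3 and total H3, detected by HRP chemiluminescence.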

In experiment [6] the test system is A549. Kind of experiment: Inhibition of KDM4 in human A549 cells assessed as increase in H3K9me3 levels up to 25 uM after 48 hrs by Western blot analysis. The experiment is classed as cell-based. In a few lines:
as §2

In experiment [7] the test system is A549. Kind of experiment: Inhibition of KDM6 in human A549 cells assessed as increase in […] levels up to 25 uM after 48 hrs by Western blot analysis. The experiment is classed as cell-based. Put shortly: as §2
For experiment [8], the target named is T2, Lysine-specific demethylase 5A. As to the kind of experiment: Inhibition of human C-terminal FLAG-tagged KDM5A (1 to 1090 residues) expressed in baculovirus infected Sf9 insect cells at 25 uM using H3(1-21)K4(Me3)-GGK(Biotin)/2-OG as substrate measured after 1 hr by Alphalisa assay relative to control. In a few lines:
as §1

The target of experiment [9] is T3, Lysine-specific demethylase 4A (Homo sapiens) (UniProt O75164).
T3 sequence (whole entry): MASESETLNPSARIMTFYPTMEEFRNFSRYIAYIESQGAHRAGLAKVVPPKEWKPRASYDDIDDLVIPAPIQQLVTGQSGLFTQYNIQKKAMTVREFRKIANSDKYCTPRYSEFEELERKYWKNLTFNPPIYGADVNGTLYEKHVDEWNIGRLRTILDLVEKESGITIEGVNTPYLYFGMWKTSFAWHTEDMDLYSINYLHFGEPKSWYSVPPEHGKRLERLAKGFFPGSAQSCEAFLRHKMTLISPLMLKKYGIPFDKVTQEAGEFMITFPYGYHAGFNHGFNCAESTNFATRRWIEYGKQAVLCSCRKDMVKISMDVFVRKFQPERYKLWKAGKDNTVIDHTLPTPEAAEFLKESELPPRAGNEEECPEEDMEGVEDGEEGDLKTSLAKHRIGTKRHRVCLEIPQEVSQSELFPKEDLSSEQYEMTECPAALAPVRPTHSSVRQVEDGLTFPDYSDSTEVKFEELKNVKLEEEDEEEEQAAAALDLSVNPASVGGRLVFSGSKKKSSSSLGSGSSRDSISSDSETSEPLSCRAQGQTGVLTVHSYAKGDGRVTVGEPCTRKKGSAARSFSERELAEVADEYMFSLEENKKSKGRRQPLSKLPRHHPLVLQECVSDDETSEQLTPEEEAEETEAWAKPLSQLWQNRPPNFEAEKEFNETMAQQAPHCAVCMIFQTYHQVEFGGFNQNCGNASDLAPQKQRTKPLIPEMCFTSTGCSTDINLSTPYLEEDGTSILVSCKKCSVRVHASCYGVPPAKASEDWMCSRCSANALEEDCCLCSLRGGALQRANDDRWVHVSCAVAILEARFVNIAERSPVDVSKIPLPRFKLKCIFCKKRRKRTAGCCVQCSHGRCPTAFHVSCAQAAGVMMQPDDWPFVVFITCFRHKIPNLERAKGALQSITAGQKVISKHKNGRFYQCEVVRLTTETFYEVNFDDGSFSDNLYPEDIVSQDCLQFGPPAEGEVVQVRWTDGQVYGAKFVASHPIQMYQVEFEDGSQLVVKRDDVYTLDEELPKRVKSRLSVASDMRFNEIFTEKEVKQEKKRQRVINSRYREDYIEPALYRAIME
As to the kind of experiment: Inhibition of human N-terminal His-tagged KDM4A (1 to 350 residues) expressed in Escherichia coli at 25 uM using H3(21-44)-K36(Me3)-GK(Biotin)/2-OG as substrate measured after 1 hr by Alphalisa assay relative to control. Put shortly: as §1

pIC50: −log10 of the molar value. The source made the active and inactive calls. No cut-off for these calls is given here.

Lysine-specific demethylase 5B, sequence (Q9UGL1 whole entry, the tested form may be a part): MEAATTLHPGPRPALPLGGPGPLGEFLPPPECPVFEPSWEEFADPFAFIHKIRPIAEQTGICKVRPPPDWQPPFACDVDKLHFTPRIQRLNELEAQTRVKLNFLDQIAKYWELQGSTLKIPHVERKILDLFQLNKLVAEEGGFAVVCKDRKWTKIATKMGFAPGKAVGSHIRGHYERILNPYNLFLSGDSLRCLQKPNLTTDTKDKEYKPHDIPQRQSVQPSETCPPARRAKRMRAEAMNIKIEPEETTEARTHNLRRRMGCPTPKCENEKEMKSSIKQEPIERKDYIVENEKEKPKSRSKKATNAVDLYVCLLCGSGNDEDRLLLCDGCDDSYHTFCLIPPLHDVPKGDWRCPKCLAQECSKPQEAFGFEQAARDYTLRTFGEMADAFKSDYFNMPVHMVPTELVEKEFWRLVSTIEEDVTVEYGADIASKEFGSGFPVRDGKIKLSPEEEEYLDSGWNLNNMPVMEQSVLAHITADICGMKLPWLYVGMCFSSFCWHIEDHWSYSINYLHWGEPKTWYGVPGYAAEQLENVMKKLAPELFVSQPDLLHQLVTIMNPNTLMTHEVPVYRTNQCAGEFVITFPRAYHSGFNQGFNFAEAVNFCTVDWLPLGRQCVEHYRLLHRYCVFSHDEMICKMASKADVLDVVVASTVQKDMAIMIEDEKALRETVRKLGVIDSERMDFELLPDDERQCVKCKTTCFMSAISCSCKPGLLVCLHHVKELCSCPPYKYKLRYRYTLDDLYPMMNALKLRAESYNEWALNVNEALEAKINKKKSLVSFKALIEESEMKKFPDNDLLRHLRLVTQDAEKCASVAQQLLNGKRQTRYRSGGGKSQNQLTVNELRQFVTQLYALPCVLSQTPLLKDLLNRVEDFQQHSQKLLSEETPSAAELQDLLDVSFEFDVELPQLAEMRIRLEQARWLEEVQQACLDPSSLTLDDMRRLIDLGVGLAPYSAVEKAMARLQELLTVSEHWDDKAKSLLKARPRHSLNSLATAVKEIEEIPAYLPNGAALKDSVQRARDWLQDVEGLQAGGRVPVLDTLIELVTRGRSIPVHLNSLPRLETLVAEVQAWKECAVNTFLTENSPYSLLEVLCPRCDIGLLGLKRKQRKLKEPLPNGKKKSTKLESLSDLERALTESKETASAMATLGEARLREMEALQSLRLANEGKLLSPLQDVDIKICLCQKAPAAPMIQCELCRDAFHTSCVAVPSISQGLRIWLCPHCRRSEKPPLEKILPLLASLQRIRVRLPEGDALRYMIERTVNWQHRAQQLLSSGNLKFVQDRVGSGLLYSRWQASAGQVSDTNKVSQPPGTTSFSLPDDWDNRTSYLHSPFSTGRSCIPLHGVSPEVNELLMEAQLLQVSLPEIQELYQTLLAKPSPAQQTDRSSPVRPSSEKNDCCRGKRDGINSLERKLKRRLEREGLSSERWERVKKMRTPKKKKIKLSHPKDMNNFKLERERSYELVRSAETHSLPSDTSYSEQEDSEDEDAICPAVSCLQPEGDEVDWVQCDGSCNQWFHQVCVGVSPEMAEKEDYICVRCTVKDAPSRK
T2 sequence (P29375 whole entry): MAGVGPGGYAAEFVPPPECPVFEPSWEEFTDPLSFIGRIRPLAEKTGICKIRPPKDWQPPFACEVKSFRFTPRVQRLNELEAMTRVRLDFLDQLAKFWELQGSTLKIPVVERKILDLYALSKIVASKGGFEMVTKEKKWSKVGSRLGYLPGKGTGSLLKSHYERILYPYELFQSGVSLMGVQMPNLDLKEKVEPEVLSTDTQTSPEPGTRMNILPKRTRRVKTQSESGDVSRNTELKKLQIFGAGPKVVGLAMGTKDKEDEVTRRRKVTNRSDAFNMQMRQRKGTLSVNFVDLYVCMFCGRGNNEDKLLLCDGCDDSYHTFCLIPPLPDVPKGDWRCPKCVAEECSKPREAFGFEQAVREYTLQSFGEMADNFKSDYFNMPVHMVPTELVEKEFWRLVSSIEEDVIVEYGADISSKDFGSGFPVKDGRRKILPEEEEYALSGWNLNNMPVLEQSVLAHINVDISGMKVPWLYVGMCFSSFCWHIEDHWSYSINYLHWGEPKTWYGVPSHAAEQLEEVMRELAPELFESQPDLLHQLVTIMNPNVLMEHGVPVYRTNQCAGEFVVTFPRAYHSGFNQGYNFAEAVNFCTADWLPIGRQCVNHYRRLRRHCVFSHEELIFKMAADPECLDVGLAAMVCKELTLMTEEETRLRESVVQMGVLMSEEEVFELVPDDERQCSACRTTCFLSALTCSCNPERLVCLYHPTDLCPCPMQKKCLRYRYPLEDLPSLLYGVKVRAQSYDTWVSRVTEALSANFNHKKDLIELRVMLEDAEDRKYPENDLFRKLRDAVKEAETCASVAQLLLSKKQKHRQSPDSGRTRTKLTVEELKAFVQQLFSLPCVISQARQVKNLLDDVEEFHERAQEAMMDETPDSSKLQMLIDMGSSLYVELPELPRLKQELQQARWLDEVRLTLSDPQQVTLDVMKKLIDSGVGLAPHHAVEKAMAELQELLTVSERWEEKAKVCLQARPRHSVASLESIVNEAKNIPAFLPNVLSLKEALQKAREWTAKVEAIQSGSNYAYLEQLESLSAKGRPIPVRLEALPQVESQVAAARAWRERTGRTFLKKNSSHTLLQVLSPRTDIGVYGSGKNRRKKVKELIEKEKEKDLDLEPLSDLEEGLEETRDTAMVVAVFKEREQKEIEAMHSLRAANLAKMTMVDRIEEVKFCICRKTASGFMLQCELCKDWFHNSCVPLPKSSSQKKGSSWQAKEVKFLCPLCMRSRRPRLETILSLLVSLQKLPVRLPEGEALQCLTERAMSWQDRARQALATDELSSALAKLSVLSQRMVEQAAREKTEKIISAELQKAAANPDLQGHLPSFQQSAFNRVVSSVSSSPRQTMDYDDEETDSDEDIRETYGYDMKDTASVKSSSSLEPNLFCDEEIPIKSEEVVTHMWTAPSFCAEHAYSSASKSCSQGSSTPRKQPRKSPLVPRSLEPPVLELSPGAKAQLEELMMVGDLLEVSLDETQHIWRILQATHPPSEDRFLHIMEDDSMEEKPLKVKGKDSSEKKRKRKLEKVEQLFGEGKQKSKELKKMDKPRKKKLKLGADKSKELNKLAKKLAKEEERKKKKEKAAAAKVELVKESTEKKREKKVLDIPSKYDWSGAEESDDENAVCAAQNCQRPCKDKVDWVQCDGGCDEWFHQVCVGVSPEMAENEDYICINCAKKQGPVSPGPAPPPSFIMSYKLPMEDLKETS
T1 sequence (O15054 whole entry): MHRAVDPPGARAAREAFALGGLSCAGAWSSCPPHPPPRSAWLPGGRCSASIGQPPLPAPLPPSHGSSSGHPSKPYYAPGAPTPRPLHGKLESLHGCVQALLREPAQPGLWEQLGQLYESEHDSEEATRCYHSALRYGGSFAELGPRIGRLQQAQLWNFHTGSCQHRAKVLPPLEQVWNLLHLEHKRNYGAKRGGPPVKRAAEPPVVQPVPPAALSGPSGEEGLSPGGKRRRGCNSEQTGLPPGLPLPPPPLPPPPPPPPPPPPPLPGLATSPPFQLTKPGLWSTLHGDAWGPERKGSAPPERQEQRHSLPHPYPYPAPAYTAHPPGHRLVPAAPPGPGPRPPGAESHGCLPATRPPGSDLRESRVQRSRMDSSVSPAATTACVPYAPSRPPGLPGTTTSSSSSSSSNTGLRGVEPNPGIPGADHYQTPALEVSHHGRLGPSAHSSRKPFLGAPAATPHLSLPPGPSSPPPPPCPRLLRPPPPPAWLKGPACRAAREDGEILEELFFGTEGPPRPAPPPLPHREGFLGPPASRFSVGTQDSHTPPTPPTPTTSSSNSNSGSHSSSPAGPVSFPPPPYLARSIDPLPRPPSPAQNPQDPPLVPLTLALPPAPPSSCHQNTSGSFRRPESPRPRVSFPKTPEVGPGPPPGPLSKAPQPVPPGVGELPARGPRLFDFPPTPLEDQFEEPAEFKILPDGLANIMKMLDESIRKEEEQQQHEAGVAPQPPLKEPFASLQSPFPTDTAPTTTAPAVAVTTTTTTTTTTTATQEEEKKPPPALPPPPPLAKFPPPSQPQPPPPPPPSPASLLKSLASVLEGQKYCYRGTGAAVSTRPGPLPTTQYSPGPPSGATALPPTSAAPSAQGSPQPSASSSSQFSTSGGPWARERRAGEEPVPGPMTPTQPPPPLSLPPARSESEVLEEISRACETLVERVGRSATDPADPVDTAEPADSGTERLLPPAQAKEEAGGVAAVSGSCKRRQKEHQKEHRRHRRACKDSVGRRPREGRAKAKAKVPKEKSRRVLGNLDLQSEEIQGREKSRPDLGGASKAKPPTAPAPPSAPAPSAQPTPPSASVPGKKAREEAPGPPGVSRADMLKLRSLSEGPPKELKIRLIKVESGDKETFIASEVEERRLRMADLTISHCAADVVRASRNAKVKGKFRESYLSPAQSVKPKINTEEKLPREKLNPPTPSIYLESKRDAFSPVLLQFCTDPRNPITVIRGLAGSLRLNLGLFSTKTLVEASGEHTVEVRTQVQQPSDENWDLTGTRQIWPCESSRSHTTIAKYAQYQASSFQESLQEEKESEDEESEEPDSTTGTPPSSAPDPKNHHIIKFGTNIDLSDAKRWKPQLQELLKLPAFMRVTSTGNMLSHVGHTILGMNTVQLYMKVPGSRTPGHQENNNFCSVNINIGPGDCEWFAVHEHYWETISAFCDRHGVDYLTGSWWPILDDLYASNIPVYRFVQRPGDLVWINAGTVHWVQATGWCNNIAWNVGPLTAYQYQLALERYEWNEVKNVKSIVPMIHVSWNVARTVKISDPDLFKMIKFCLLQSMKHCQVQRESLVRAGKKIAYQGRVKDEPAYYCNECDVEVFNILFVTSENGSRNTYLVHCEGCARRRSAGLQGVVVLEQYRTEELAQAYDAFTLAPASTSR

Consider `CCCCCCN(C)Cc1ccc(-c2[nH]c3c(C#N)cnn3c(=O)c2C(C)C)cc1`, for which the negative-log IC50 (pIC50) in experiment [1] was 7.29; in experiment [4], less than 4.30. The inhibition in [2] is 29.1%; in [3] it was 12.1%; in experiment [5] it was “Dose-dependent effect”. For the same molecule, the inhibition entry in experiment [6] and in [7] was “inactive” each time.
For the molecule `CC(C)c1c(-c2ccccc2)[nH]c2c(C#N)cnn2c1=O`, the inhibition in [8] is 100%; in experiment [9], 35.9%; in [5], “Dose-dependent effect”. Besides, the negative logarithm of the IC50 (pIC50) was 6.47 in [1] and 4.84 in experiment [4].
`CCCCCN(C)CCCCC(=O)N(O)CCC(=O)O`: the inhibition in [8] came to 89.9%; in [2], 17.8%. This molecule showed a pIC50 in [1] of 5.03.
`CCCCCCN(C)CCc1ccc(-c2[nH]c3c(C#N)cnn3c(=O)c2C(C)C)cc1`: in experiment [1], the negative-log IC50 (pIC50) was 8.87. Moreover, the inhibition in [9] is 32.4%; in experiment [2], 22.7%; in experiment [3], 11.8%; in experiment [5] it was “Dose-dependent effect”. Also, the inhibition result in experiment [6] and in [7] was “inactive” throughout.
